Data on three molecules can be found in ChEMBL document CHEMBL3525939, “Organic cation transporter-mediated renal secretion of ipratropium and tiotropium in rats and humans” (Drug Metab Dispos, 2011).

The target of data set [1] is T1, Solute carrier family 22 member 2 (Rattus norvegicus, UniProt Q9R0W2).
T1 sequence (Q9R0W2 whole entry): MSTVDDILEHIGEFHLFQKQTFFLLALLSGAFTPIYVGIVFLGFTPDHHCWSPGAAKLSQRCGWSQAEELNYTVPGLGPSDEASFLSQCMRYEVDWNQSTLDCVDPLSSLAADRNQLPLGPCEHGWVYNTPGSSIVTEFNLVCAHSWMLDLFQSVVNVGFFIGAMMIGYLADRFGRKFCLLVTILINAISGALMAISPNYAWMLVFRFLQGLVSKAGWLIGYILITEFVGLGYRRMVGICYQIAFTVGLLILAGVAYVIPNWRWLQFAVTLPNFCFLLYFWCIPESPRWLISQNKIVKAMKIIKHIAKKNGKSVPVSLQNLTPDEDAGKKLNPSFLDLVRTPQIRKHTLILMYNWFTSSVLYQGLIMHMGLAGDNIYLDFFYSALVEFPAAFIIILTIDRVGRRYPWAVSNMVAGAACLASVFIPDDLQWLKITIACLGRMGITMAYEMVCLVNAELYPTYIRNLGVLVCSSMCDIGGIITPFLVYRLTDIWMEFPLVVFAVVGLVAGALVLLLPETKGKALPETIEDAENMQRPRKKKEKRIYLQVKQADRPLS
As to the kind of experiment: Binding affinity to rat Oct2 assessed as transporter-mediated drug uptake. In kind it is ADME. The method in brief: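 [3H]ipratropium (10 nM) uptake into HEK293/rOct2 cells over 30 sec at pH 7.4, 37°C, in HEPES-buffered saline transport buffer. Mock-cell uptake subtracted to give transporter-mediated uptake. Cells lysed in Triton X-100, counted by liquid scintillation, normalised to protein. Km and Vmax from non-linear least-squares fit to Michaelis-Menten equation. n = 4, mean ± SEM.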

A further data set addresses T2, Oct1 (Slc22a1) (Rattus norvegicus, UniProt Q63089).
T2 sequence (Q63089 whole entry): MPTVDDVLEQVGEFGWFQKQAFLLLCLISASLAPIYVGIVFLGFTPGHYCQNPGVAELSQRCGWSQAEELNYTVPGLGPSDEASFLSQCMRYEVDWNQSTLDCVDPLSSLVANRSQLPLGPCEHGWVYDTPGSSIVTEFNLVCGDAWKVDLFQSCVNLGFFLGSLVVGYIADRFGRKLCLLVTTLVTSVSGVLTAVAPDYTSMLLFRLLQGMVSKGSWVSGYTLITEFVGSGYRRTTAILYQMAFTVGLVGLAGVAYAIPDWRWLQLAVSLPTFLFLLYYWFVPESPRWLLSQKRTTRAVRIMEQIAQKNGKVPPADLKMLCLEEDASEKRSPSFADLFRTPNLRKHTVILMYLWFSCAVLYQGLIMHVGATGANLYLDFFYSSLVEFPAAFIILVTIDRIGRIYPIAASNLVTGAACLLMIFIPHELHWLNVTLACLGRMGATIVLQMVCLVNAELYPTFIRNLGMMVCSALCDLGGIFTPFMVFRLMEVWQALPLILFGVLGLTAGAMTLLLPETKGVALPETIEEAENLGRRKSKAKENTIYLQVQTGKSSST
As to the kind of experiment: Drug uptake in rat Oct1 expressed HEK293 cells at 10 nM at pH 7.4 at 37 degC after 1 min relative to mock cells. In kind it is ADME, cell-based. The following applies: HEK293 cells expressing rat Oct1, pH 7.4, read-out: FC. The method in brief: (§1)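 Transfected HEK293 cells (antibiotic-selected; DMEM with 10% FBS) plated at 1 × 10^5 cells/cm2 and used after 2 days. Uptake of [3H]ipratropium or [3H]tiotropium (10 nM) for 1 min at pH 7.4, 37°C, in HEPES-buffered saline. Cells washed ice-cold, lysed in Triton X-100, counted by scintillation, normalised to protein. Uptake compared with vector-only Mock cells. n = 4.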

Data set [2] deals with Kidney. Nature of the data set: Drug uptake in Wistar rat kidney slice at 10 nM at pH 7.4 at 37 degC after 1 min relative to control in presence of 1 mM imipramine. As to conditions: pH 7.4, 1 min, 0.01 µM. Also on record: interact cpd dose 1 mM. In kind it is ADME, tissue-based. The method in brief: (§2)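 Rat kidney slices incubated with [3H]ipratropium or [3H]tiotropium (10 nM) for 1 min at 37°C and pH 7.4. Each inhibitor given at 1 mM. Adhering water estimated from [14C]inulin uptake. Uptake expressed as percent of control without inhibitor. Mean ± SEM of 4 slices; significance by Student's t-test, p<0.05.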

The target in data set [3] is T3, OCT2 (SLC22A2) (Homo sapiens, UniProt O15244).
T3 sequence (O15244 whole entry): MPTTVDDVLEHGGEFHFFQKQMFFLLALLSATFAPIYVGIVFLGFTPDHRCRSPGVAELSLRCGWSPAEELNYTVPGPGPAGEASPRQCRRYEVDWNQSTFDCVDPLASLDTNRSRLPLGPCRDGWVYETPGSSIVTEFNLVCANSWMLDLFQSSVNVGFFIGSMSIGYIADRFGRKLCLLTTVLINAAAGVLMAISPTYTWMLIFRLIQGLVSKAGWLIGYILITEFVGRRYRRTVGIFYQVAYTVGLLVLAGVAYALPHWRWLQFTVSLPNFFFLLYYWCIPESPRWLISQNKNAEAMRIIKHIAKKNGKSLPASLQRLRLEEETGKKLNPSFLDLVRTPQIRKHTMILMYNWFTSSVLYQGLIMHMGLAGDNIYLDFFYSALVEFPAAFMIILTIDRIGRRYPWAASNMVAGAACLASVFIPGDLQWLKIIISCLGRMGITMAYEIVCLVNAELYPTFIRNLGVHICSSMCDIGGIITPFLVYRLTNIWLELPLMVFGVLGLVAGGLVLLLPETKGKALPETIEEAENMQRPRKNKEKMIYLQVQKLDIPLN
Nature of the data set: Drug uptake in human Oct2 expressed HEK293 cells at 10 nM at pH 7.4 at 37 degC after 1 min relative to mock cells. In kind it is ADME, cell-based. As to conditions: HEK293 cells expressing human Oct2, pH 7.4, read-out: FC. The method in brief: as §1

Data set [4] concerns the target T4, Oct2 (Slc22a2) (Rattus norvegicus, UniProt Q9R0W2).
T4 sequence (Q9R0W2 whole entry): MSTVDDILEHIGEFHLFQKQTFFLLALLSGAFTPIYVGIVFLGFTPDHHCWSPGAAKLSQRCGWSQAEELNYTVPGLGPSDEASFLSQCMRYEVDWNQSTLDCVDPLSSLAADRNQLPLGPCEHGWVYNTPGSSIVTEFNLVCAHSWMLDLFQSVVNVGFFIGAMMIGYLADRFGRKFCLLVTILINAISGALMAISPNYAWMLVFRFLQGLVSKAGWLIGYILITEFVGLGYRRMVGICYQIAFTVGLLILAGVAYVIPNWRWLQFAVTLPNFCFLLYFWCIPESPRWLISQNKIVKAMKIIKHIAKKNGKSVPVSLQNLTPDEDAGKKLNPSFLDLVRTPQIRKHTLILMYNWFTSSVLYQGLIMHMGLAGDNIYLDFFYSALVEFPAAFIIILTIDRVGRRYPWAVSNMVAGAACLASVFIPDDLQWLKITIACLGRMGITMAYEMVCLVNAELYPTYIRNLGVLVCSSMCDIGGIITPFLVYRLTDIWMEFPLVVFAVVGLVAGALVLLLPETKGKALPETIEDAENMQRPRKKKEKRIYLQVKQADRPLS
As to the kind of experiment: Drug uptake in rat Oct2 expressed HEK293 cells at 10 nM at pH 7.4 at 37 degC after 1 min relative to mock cells. In kind it is ADME, cell-based. The following applies: HEK293 cells expressing rat Oct2, pH 7.4, read-out: FC. The method in brief:
as §1

In data set [5] the test system is Kidney. As to the kind of experiment: Drug uptake in Wistar rat kidney slice at 10 nM at pH 7.4 at 37 degC after 1 min relative to control in presence of 1 mM cimetidine. Details: interact cpd dose 1 mM. In kind it is ADME, tissue-based. The following applies: pH 7.4, 1 min, 0.01 µM. The method in brief:
as §2

For data set [6], the system named is Kidney. Nature of the data set: Drug uptake in Wistar rat kidney slice at 10 nM at pH 7.4 at 37 degC after 1 min relative to control in presence of 1 mM quinidine. In kind it is ADME, tissue-based. Details: interact cpd dose 1 mM. As to conditions: pH 7.4, 1 min, 0.01 µM. The method, boiled down:
as §2

The subject of data set [7] is Kidney. As to the kind of experiment: Drug uptake in Wistar rat kidney slice at 10 nM at pH 7.4 at 37 degC after 1 min relative to control in presence of 1 mM TEA+. In kind it is ADME, tissue-based. Details: interact cpd dose 1 mM. As to conditions: pH 7.4, 1 min, 0.01 µM. The method in brief: as §2
For data set [8], the system named is Kidney. Nature of the data set: Drug uptake in Wistar rat kidney slice at 10 nM at pH 7.4 at 37 degC after 1 min relative to control in presence of ipratropium. In kind it is ADME, tissue-based. The following applies: pH 7.4, 1 min, 0.01 µM. The method in brief: as §2
The test system of data set [9] is Kidney. As to the kind of experiment: Drug uptake in Wistar rat kidney slice at 10 nM at pH 7.4 at 37 degC after 1 min relative to control in presence of 1 mM PAH. In kind it is ADME, tissue-based. Details: interact cpd dose 1 mM. The following applies: pH 7.4, 1 min, 0.01 µM. The method in brief:
as §2

For data set [10], the system named is Kidney. Nature of the data set: Drug uptake in Wistar rat kidney slice at 10 nM at pH 7.4 at 37 degC after 1 min relative to control in presence of 1 mM estrone 3-sulfate. In kind it is ADME, tissue-based. Details: interact cpd dose 1 mM. As to conditions: pH 7.4, 1 min, 0.01 µM. The method in brief: as §2
In data set [11] the test system is Kidney. Nature of the data set: Drug uptake in Wistar rat kidney slice at 10 nM at pH 7.4 at 37 degC after 1 min relative to control in presence 1 mM MPP+. In kind it is ADME, tissue-based. Also on record: interact cpd dose 1 mM. As to conditions: pH 7.4, 1 min, 0.01 µM. The method, boiled down: as §2
For data set [12], the system named is Kidney. Nature of the data set: Drug uptake in Wistar rat kidney slice at 10 nM at pH 7.4 at 37 degC after 1 min. The following applies: pH 7.4, 1 min, 0.01 µM. In kind it is ADME, tissue-based. The method in brief:
as §2

Substrate in data set [13]: NCCc1ccc(O)c(O)c1
Nature of the data set: cells, lysate or membranes named.

On to `C[n+]1ccc(-c2ccccc2)cc1`, for which, in [1], the Km (usually the concentration of substrate that gives half-maximal velocity) amounted to 17 µM.

For `C[N+]1(C)[C@@H]2C[C@@H](OC(=O)C(O)(c3cccs3)c3cccs3)C[C@@H]1[C@H]1O[C@H]12.[Br-]`, the results for the uptake ratio at 1 min, 0.01 µM on Oct1 (Slc22a1), at OCT2 (SLC22A2) [3] and at Oct2 (Slc22a2) [4] were 8.4, 8.5 and 3, respectively. For the same molecule, the Drug uptake in the data set with Kidney [2] was 36.7%; with Kidney [5], 54.5%; in the data set with Kidney [6] it was 34.9%; with Kidney [7], 67.3%; in the data set on Kidney [8], 25.6%; in the data set with Kidney [9] it was 97.4%. Besides, the Drug uptake with Kidney [10] turned out to be 104%; in the data set with Kidney [11], 39.8%; in the data set with Kidney [12], 100%.

B1: Solute carrier family 22 member 2 (Rattus norvegicus) (protein)
chain: MSTVDDILEHIGEFHLFQKQTFFLLALLSGAFTPIYVGIVFLGFTPDHHCWSPGAAKLSQRCGWSQAEELNYTVPGLGPSDEASFLSQCMRYEVDWNQSTLDCVDPLSSLAADRNQLPLGPCEHGWVYNTPGSSIVTEFNLVCAHSWMLDLFQSVVNVGFFIGAMMIGYLADRFGRKFCLLVTILINAISGALMAISPNYAWMLVFRFLQGLVSKAGWLIGYILITEFVGLGYRRMVGICYQIAFTVGLLILAGVAYVIPNWRWLQFAVTLPNFCFLLYFWCIPESPRWLISQNKIVKAMKIIKHIAKKNGKSVPVSLQNLTPDEDAGKKLNPSFLDLVRTPQIRKHTLILMYNWFTSSVLYQGLIMHMGLAGDNIYLDFFYSALVEFPAAFIIILTIDRVGRRYPWAVSNMVAGAACLASVFIPDDLQWLKITIACLGRMGITMAYEMVCLVNAELYPTYIRNLGVLVCSSMCDIGGIITPFLVYRLTDIWMEFPLVVFAVVGLVAGALVLLLPETKGKALPETIEDAENMQRPRKKKEKRIYLQVKQADRPLS
As for B1, the Km in [13] was found to be 650 µM.
